Holding throughout (type): functional
Test [1] relates to Fusarium oxysporum. Briefly: Antimicrobial activity against Fusarium oxysporum at 1 mg/mL after 48 hrs by agar disc diffusion method. Particulars: read-out: DIZ. An outline of the steps: (§1)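 Sterile 5 mm filter paper disks were impregnated with test solution in DMF (1 mg/mL) and placed on agar plates seeded with the test organism, in triplicate. Bacteria were incubated at 37 °C for 24 h and fungi for […] (so in the source). The read-out was the average inhibition zone diameter around the disks, in mm.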
On the technique in general: A growth-free zone around the sample is the usual read-out of agar diffusion tests.

The subject of test [2] is Escherichia coli. Kind of test: Antimicrobial activity against Escherichia coli at 1 mg/mL after 24 hrs by agar disc diffusion method. As to conditions: read-out: DIZ. In a few lines: as §1
Test [3] has as its system Pseudomonas aeruginosa. Briefly: Antimicrobial activity against Pseudomonas aeruginosa after 24 hrs by microdilution susceptibility test. An outline of the steps:
(§2)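 MIC was determined by broth microdilution, using Müller–Hinton broth for bacteria and Sabouraud liquid medium for fungi. Stocks were made in DMF and serially diluted twofold. Wells were inoculated at 10⁶ CFU/mL and plates incubated at 36 °C for 24–48 h, with controls included. Only compounds giving agar-diffusion zones >14 mm were tested.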
(Broth dilution looks for growth in wells or tubes with falling amounts of substance.)

The test system of test [4] is Escherichia coli. Briefly: Antimicrobial activity against Escherichia coli after 24 hrs by microdilution susceptibility test. In a few lines:
as §2

In test [5] the test system is Pseudomonas aeruginosa. Briefly: Antimicrobial activity against Pseudomonas aeruginosa at 1 mg/mL after 24 hrs by agar disc diffusion method. Particulars: read-out: DIZ. An outline of the steps: as §1
Test [6] relates to Bacillus subtilis. Kind of test: Antimicrobial activity against Bacillus subtilis at 1 mg/mL after 24 hrs by agar disc diffusion method. Particulars: read-out: DIZ. In a few lines: as §1
Test [7] relates to Botrytis fabae. Kind of test: Antimicrobial activity against Botrytis fabae at 1 mg/mL […] by agar disc diffusion method. As to conditions: read-out: DIZ.
Test [8] has as its system Botrytis fabae. Briefly: Antimicrobial activity against Botrytis fabae after 48 hrs by microdilution susceptibility test. An outline of the steps:
as §2

Test [9] has as its system Bacillus thuringiensis. Briefly: Antimicrobial activity against Bacillus thuringiensis at 1 mg/mL after 24 hrs by agar disc diffusion method. As to conditions: read-out: DIZ. In a few lines:
as §1

Test [10] relates to Bacillus subtilis. Briefly: Antimicrobial activity against Bacillus subtilis after 24 hrs by microdilution susceptibility test. An outline of the steps: as §2
Test [11] relates to Bacillus thuringiensis. Briefly: Antimicrobial activity against Bacillus thuringiensis after 24 hrs by microdilution susceptibility test. In a few lines: as §2
For test [12], the system named is Fusarium oxysporum. Briefly: Antimicrobial activity against Fusarium oxysporum after 48 hrs by microdilution susceptibility test. In a few lines: as §2

≈ marks a conversion by molar mass, not a printed value.

The MIC is the least concentration at which growth counts as inhibited. Low values mean greater potency, high ones weaker potency. One may read the MBC as the smallest concentration meeting the test's criterion for killing. Lower therefore signals more potent killing. `N#Cc1ccccc1C(/N=N/c1ccc(Cl)cc1)C(N)=O` (stereo not drawn): the zone of inhibition at 1000 µg/mL in the test on Fusarium oxysporum [1] was determined as 16 mm; with Escherichia coli [2], 27 mm; in the test with Pseudomonas aeruginosa [5], 15 mm; with Bacillus subtilis [6] it was 38 mm; with Botrytis fabae [7], 16 mm; with Bacillus thuringiensis [9], 33 mm. Moreover, the MIC came to 25 µg/mL (≈ 83.7 µM) with Pseudomonas aeruginosa [3]; 12.5 µg/mL (≈ 41.8 µM) against Escherichia coli [4]; 12.5 µg/mL (≈ 41.8 µM) in the test with Botrytis fabae [8]; 6.25 µg/mL (≈ 20.9 µM) with Bacillus subtilis [10]; 12.5 µg/mL (≈ 41.8 µM) in the test on Bacillus thuringiensis [11]; 25 µg/mL (≈ 83.7 µM) against Fusarium oxysporum [12]. In addition, the MBC against Escherichia coli [4] stood at 100 µg/mL (≈ 335 µM); in the test with Bacillus subtilis [10], 50 µg/mL (≈ 167 µM).

As to `CC1(C)S[C@@H]2[C@H](NC(=O)[C@H](N)c3ccccc3)C(=O)N2[C@H]1C(=O)O` [AMPICILLIN], the zone of inhibition at 1000 µg/mL in the test with Escherichia coli [2] is 38 mm; in the test with Bacillus subtilis [6], 40 mm. For the same compound, the MBC in the test on Escherichia coli [4] is 25 µg/mL (≈ 71.5 µM); against Bacillus subtilis [10], 50 µg/mL (≈ 143 µM). In addition, the minimum inhibitory concentration (MIC) in the test with Escherichia coli [4] worked out at 6.25 µg/mL (≈ 17.9 µM); with Bacillus subtilis [10] it was 3.12 µg/mL (≈ 8.94 µM).

As for `N#Cc1ccccc1C(/N=N/c1ccc([N+](=O)[O-])cc1)C(N)=O` (stereo not drawn), the zone of inhibition at 1000 µg/mL with Fusarium oxysporum [1] amounted to 35 mm; with Escherichia coli [2], 15 mm; in the test with Pseudomonas aeruginosa [5], 16 mm; with Bacillus subtilis [6], 33 mm; in the test on Botrytis fabae [7], 38 mm; in the test with Bacillus thuringiensis [9], 35 mm. The MIC stood at 25 µg/mL (≈ 80.8 µM) against Pseudomonas aeruginosa [3]; 25 µg/mL (≈ 80.8 µM) in the test with Escherichia coli [4]; 12.5 µg/mL (≈ 40.4 µM) in the test on Botrytis fabae [8]; 6.25 µg/mL (≈ 20.2 µM) against Bacillus subtilis [10]; 12.5 µg/mL (≈ 40.4 µM) in the test on Bacillus thuringiensis [11]; 12.5 µg/mL (≈ 40.4 µM) against Fusarium oxysporum [12]. For the same compound, the figures for the MBC with Escherichia coli [4] and against Bacillus subtilis [10] were 200 µg/mL (≈ 647 µM) and 50 µg/mL (≈ 162 µM), respectively.

Consider `N#C/C(=C\c1ccc(Cl)cc1)c1ccccc1C#N`, for which the zone of inhibition at 1000 µg/mL in the test on Fusarium oxysporum [1] came to 15 mm; with Escherichia coli [2], 15 mm; with Pseudomonas aeruginosa [5], 20 mm; in the test on Bacillus subtilis [6], 21 mm; in the test on Botrytis fabae [7], 26 mm; in the test on Bacillus thuringiensis [9], 20 mm. For the same compound, the MIC in the test with Pseudomonas aeruginosa [3] worked out at 100 µg/mL (≈ 378 µM); against Escherichia coli [4] it was 100 µg/mL (≈ 378 µM); in the test on Botrytis fabae [8], 100 µg/mL (≈ 378 µM); against Bacillus subtilis [10], 50 µg/mL (≈ 189 µM); with Bacillus thuringiensis [11], 50 µg/mL (≈ 189 µM); against Fusarium oxysporum [12], 100 µg/mL (≈ 378 µM). Besides, the MBC against Escherichia coli [4] and against Bacillus subtilis [10] was 200 µg/mL (≈ 756 µM) in each case.

With `CCOC(=O)c1c2[nH]c(=N)c3ccccc3c2nn1-c1ccccc1`, the zone of inhibition at 1000 µg/mL is 33 mm with Fusarium oxysporum [1]; 20 mm in the test with Escherichia coli [2]; 19 mm in the test with Pseudomonas aeruginosa [5]; 33 mm with Bacillus subtilis [6]; 20 mm in the test on Botrytis fabae [7]; 35 mm in the test on Bacillus thuringiensis [9]. Also, the MIC with Pseudomonas aeruginosa [3] was determined as 50 µg/mL (≈ 150 µM); in the test with Escherichia coli [4], 50 µg/mL (≈ 150 µM); with Botrytis fabae [8] it was 25 µg/mL (≈ 75.2 µM); in the test on Bacillus subtilis [10], 25 µg/mL (≈ 75.2 µM); in the test with Bacillus thuringiensis [11], 25 µg/mL (≈ 75.2 µM); against Fusarium oxysporum [12], 50 µg/mL (≈ 150 µM). In addition, the minimal bactericidal concentration (MBC) against Escherichia coli [4] and against Bacillus subtilis [10] was 200 µg/mL (≈ 602 µM) in each case.

On to `C[C@@H]1C[C@@H]([C@H](O)CC2CC(=O)NC(=O)C2)C(=O)[C@@H](C)C1` [CYCLOHEXIMIDE], for which the figures for the zone of inhibition at 1000 µg/mL in the test on Fusarium oxysporum [1] and with Botrytis fabae [7] were 43 mm and 42 mm, respectively. The minimum inhibitory concentration (MIC) in the test with Botrytis fabae [8] and in the test on Fusarium oxysporum [12] was 3.12 µg/mL (≈ 11.1 µM) in each case.

Regarding `N#Cc1ccccc1C(C#N)/N=N/c1ccccc1` (stereo not drawn), the zone of inhibition at 1000 µg/mL amounted to 38 mm in the test with Fusarium oxysporum [1]; 33 mm with Escherichia coli [2]; 30 mm in the test with Pseudomonas aeruginosa [5]; 37 mm in the test with Bacillus subtilis [6]; 40 mm in the test on Botrytis fabae [7]; 30 mm in the test with Bacillus thuringiensis [9]. Besides, the MIC against Pseudomonas aeruginosa [3] amounted to 12.5 µg/mL (≈ 50.8 µM); against Escherichia coli [4], 25 µg/mL (≈ 102 µM); with Botrytis fabae [8], 12.5 µg/mL (≈ 50.8 µM); in the test on Bacillus subtilis [10] it was 12.5 µg/mL (≈ 50.8 µM); against Bacillus thuringiensis [11], 25 µg/mL (≈ 102 µM); in the test with Fusarium oxysporum [12] it was 12.5 µg/mL (≈ 50.8 µM). Besides, the MBC worked out at 200 µg/mL (≈ 812 µM) in the test with Escherichia coli [4] and 100 µg/mL (≈ 406 µM) in the test on Bacillus subtilis [10].

For `O=C(N[C@H](CO)[C@H](O)c1ccc([N+](=O)[O-])cc1)C(Cl)Cl` [CHLORAMPHENICOL], the zone of inhibition at 1000 µg/mL was found to be 37 mm with Escherichia coli [2], 38 mm in the test on Pseudomonas aeruginosa [5], 44 mm with Bacillus subtilis [6] and 44 mm in the test with Bacillus thuringiensis [9]. In addition, the MIC is 6.25 µg/mL (≈ 19.3 µM) against Pseudomonas aeruginosa [3], 6.25 µg/mL (≈ 19.3 µM) in the test with Escherichia coli [4], 3.12 µg/mL (≈ 9.67 µM) in the test on Bacillus subtilis [10] and 3.12 µg/mL (≈ 9.67 µM) against Bacillus thuringiensis [11].

(Values after ChEMBL document CHEMBL2331322, “Synthesis and antimicrobial activity of some new benzo and naphthonitrile derivatives” (2013).)
